Source: ChEMBL document CHEMBL4715904, “Discovery of an Anion-Dependent Farnesyltransferase Inhibitor from a Phenotypic Screen” (ACS Med Chem Lett, 2021)
Active and inactive are the calls of the source. No cut-off for these calls is given here.

What was measured:
[1] = Inhibition of recombinant rat FTase expressed in Escherichia coli using 3H-FPP and biotinylated-DESGPGCMSCKCVLS peptide as substrates incubated for 30 mins in presence of 1 mM DMA-PP by scintillation proximity assay
Procedure, shortened: (§1)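 Cell-free FTase inhibition assay, standard protocol; anion-dependent variants repeated with added anion (dimethylallyl diphosphate at increasing concentrations, or other anions) beyond the standard-protocol level.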

[2] = Inhibition of rat recombinant FTase expressed in Escherichia coli using 3H-FPP and biotinylated-DESGPGCMSCKCVLS peptide as substrates incubated for 30 mins in presence of 5 mM thiosulfate by scintillation proximity assay; procedure, shortened: as §1
[3] = Inhibition of recombinant rat FTase expressed in Escherichia coli using 3H-FPP and biotinylated-DESGPGCMSCKCVLS peptide as substrates incubated for 30 mins by scintillation proximity assay; procedure, shortened: as §1
[4] = tested on: Human immunodeficiency virus 1; test: Potentiation of vorinostat-induced reactivation of latent HIV-1 infected in human Jurkat 2C4 cells assessed as increase in HIV-1 transcription incubated for 24 hrs in presence of vorinostat by Steady-Glo luciferase reporter gene assay relative to control; format: functional
[5] = species on record: Homo sapiens; test: Binding affinity to recombinant FTase (unknown origin) assessed as melting temperature at 20 uM by TdF assay (reference value: 46.2 +/- 0.2 degreeC)
[6] = target: T1, NmrA-like family domain-containing protein 1 (Homo sapiens, UniProt Q9HBL8); test: Displacement of (1-(2-aminoethyl)-3,5-dimethyl-1H-pyrazol-4-yl)(4-((1-neopentyl-1H-benzo[d]imidazol-2-yl)methyl)piperazin-1-yl)methanone from NMRAL1 in vorinostat-stimulated human Jurkat 2C4 cells infected with latent HIV-1 by pull-down experiment based competitive binding assay; format: tissue-based
T1 sequence (Q9HBL8 whole entry, the tested form may be a part): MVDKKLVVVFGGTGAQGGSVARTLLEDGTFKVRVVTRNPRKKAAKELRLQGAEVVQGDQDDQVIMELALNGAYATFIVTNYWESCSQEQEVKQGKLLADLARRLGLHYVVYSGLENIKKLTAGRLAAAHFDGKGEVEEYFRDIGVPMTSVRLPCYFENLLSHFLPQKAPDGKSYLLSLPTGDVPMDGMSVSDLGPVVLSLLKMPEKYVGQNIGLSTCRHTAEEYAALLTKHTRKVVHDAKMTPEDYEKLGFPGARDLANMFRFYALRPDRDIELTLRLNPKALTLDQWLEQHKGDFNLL
Procedure, shortened: (§2)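 Affinity matrix made by immobilizing the aminoethyl-linked probe on Sepharose beads at 5.8, 3 and 1.4 mM; beads exposed to lysates of Jurkat 2C4 cells pretreated with vorinostat (250 nM); bound proteins pulled down, with free compound competing for binding.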

[7] = Inhibition of recombinant rat FTase expressed in Escherichia coli using 3H-FPP and biotinylated-DESGPGCMSCKCVLS peptide as substrates incubated for 30 mins in presence of 5 mM phosphate by scintillation proximity assay; procedure, shortened: as §1
[8] = tested on: Human immunodeficiency virus 1; test: Reactivation of latent HIV-1 infected in human Jurkat 2C4 cells assessed as increase in HIV-1 transcription incubated for 24 hrs by Steady-Glo luciferase reporter gene assay; format: functional, organism-based; conditions: for EC50: Human immunodeficiency virus 1, 2C4, 24 h
Procedure, shortened: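 Jurkat 2C4 latent HIV reporter line (minimal provirus, Tat H12L, LTR-driven luciferase); latency reversal measured as increase in luciferase luminescence in cell lysates.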

[9] = species on record: Homo sapiens; test: Binding affinity to recombinant FTase (unknown origin) assessed as change in melting temperature at 20 uM by TdF assay
[10] = tested on: Human immunodeficiency virus 1; test: Potentiation of vorinostat-induced reactivation of latent HIV-1 infected in human Jurkat 2C4 cells assessed as increase in HIV-1 transcription incubated for 24 hrs in presence of vorinostat by Steady-Glo luciferase reporter gene assay; format: functional, organism-based; conditions: Human immunodeficiency virus 1, 2C4, 24 h
[11] = Inhibition of recombinant rat FTase expressed in Escherichia coli using 3H-FPP and biotinylated-DESGPGCMSCKCVLS peptide as substrates incubated for 30 mins in presence of 5 mM pyrophosphate by scintillation proximity assay; procedure, shortened: as §1
[12] = Inhibition of recombinant rat FTase expressed in Escherichia coli using 3H-FPP and biotinylated-DESGPGCMSCKCVLS peptide as substrates incubated for 30 mins in presence of 5 mM DMA-PP by scintillation proximity assay; procedure, shortened: as §1
[13] = Inhibition of recombinant rat FTase expressed in Escherichia coli using 3H-FPP and biotinylated-DESGPGCMSCKCVLS peptide as substrates incubated for 30 mins in presence of 5 mM ATP by scintillation proximity assay; procedure, shortened: as §1
[14] = Inhibition of recombinant rat FTase expressed in Escherichia coli using 3H-FPP and biotinylated-DESGPGCMSCKCVLS peptide as substrates incubated for 30 mins in presence of 2 mM DMA-PP by scintillation proximity assay; procedure, shortened: as §1
[15] = target: T2, Protein farnesyltransferase subunit beta (Homo sapiens, UniProt P49356); test: Displacement of (1-(2-aminoethyl)-3,5-dimethyl-1H-pyrazol-4-yl)(4-((1-neopentyl-1H-benzo[d]imidazol-2-yl)methyl)piperazin-1-yl)methanone from FNTB in vorinostat-stimulated human Jurkat 2C4 cells infected with latent HIV-1 by pull-down experiment based competitive binding assay
T2 sequence (P49356 whole entry): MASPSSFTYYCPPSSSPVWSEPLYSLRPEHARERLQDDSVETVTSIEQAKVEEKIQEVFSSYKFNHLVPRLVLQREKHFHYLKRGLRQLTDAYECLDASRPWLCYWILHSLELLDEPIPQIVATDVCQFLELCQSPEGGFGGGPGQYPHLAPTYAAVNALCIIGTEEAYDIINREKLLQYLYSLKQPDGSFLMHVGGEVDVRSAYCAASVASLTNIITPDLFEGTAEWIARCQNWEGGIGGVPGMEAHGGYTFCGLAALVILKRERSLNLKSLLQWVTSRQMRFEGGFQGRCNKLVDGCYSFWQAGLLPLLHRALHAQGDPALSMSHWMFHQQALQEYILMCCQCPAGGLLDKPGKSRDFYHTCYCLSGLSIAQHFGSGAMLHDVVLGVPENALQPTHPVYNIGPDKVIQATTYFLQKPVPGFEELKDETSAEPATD

[16] = target: T3, Mitochondrial inner membrane m-AAA protease component AFG3L2 (Homo sapiens, UniProt Q9Y4W6); test: Displacement of (1-(2-aminoethyl)-3,5-dimethyl-1H-pyrazol-4-yl)(4-((1-neopentyl-1H-benzo[d]imidazol-2-yl)methyl)piperazin-1-yl)methanone from AFG3L2 in vorinostat-stimulated human Jurkat 2C4 cells infected with latent HIV-1 by pull-down experiment based competitive binding assay; format: tissue-based; procedure, shortened: as §2
T3 sequence (Q9Y4W6 whole entry): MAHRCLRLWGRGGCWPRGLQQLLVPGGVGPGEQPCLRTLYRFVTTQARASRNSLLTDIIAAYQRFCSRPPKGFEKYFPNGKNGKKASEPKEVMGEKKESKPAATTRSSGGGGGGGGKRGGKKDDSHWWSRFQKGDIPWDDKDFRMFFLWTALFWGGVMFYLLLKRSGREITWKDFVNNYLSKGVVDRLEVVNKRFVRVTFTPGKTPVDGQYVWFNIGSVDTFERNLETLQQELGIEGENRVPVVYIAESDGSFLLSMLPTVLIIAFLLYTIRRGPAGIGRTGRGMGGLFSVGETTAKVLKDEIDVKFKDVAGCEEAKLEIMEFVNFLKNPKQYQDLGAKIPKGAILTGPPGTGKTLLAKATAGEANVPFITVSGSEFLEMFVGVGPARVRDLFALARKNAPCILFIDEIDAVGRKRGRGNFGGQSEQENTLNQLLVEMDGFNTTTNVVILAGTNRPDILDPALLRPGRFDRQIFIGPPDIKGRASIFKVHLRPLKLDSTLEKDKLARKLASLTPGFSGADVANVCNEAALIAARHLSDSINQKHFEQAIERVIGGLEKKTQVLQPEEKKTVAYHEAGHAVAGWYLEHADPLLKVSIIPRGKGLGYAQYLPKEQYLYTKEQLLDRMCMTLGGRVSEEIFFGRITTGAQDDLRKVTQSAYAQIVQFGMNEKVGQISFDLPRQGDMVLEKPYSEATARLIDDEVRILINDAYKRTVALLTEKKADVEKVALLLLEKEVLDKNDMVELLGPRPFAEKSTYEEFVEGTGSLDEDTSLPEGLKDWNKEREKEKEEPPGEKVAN

[17] = target: T4, Protein farnesyltransferase/geranylgeranyltransferase type-1 subunit alpha (Homo sapiens, UniProt P49354); test: Displacement of (1-(2-aminoethyl)-3,5-dimethyl-1H-pyrazol-4-yl)(4-((1-neopentyl-1H-benzo[d]imidazol-2-yl)methyl)piperazin-1-yl)methanone from FNTA in vorinostat-stimulated human Jurkat 2C4 cells infected with latent HIV-1 by pull-down experiment based competitive binding assay
[18] = target: T4, Protein farnesyltransferase/geranylgeranyltransferase type-1 subunit alpha; test: Displacement of (4-((1-neopentyl-1H-benzo[d]imidazol-2-yl)methyl)piperazin-1-yl)(1,3,5-trimethyl-1H-pyrazol-4-yl)methanone from FNTA in vorinostat-stimulated human Jurkat 2C4 cells infected with latent HIV-1 by pull-down experiment based competitive binding assay; procedure, shortened: as §2
[19] = target: T3, Mitochondrial inner membrane m-AAA protease component AFG3L2; test: Displacement of (4-((1-neopentyl-1H-benzo[d]imidazol-2-yl)methyl)piperazin-1-yl)(1,3,5-trimethyl-1H-pyrazol-4-yl)methanone from AFG3L2 in vorinostat-stimulated human Jurkat 2C4 cells infected with latent HIV-1 by pull-down experiment based competitive binding assay; format: tissue-based; procedure, shortened: as §2
[20] = target: T1, NmrA-like family domain-containing protein 1; test: Displacement of (4-((1-neopentyl-1H-benzo[d]imidazol-2-yl)methyl)piperazin-1-yl)(1,3,5-trimethyl-1H-pyrazol-4-yl)methanone from NMRAL1 in vorinostat-stimulated human Jurkat 2C4 cells infected with latent HIV-1 by pull-down experiment based competitive binding assay; format: tissue-based; procedure, shortened: as §2
[21] = target: T2, Protein farnesyltransferase subunit beta; test: Displacement of (4-((1-neopentyl-1H-benzo[d]imidazol-2-yl)methyl)piperazin-1-yl)(1,3,5-trimethyl-1H-pyrazol-4-yl)methanone from FNTB in vorinostat-stimulated human Jurkat 2C4 cells infected with latent HIV-1 by pull-down experiment based competitive binding assay; format: tissue-based; procedure, shortened: as §2

Structure (SMILES) | IC50 [1] [nM] | IC50 [2] [nM] | IC50 [3] [nM] | Activity [4] [%] | IC50 [7] [nM] | EC50 [8] [nM] | ΔTm [9] [°C] | EC50 [10] [nM] | IC50 [11] [nM] | IC50 [12] [nM] | IC50 [13] [nM] | IC50 [14] [nM] | also measured
Cc1nn(C)c(C)c1C(=O)N1CCN(Cc2nc3ccccc3n2CC(C)(C)C)CC1 | 1000 | 2100 | ≥ 20000 | 100 | 1300 | > 8000 | 4.2 | 340 | 2500 | 500 | 250 | 900 | Tm [5]: 50.4 °C; Kd [6]: 19000 nM; Kd [15]: 475 nM; Kd [16]: 19000 nM; Kd [17]: 340 nM
CC(=O)NCCn1nc(C)c(C(=O)N2CCN(Cc3nc4ccccc4n3CC(C)(C)C)CC2)c1C | – | – | – | – | – | > 8000 | – | 1100 | – | – | – | – | –
N#Cc1ccc(Cn2cncc2CN2CCN(c3cccc(Cl)c3)C(=O)C2)cc1 [L-778123 FREE BASE] | 40 | 50 | 50 | 100 | 70 | – | – | 170 | 70 | 70 | 50 | 100 | Activity [8]: Active
CCn1c(CN2CCN(C(=O)c3c(C)nn(C)c3C)CC2)nc2ccccc21 | – | > 40000 | – | – | > 40000 | > 8000 | 2 | > 8000 | > 40000 | – | > 40000 | – | inhibition [18]: inactive; inhibition [19]: inactive; inhibition [20]: inactive; inhibition [21]: inactive
